PREPL inh – inhibitors of human prolyl oligopeptidase-like enzyme PREPL; 320,000 compounds, 0.68% hits; inhibition, % at 5.96 µM; recombinant PREPL, fluorescence polarization activity-based probe; AID 2751; Q4J6C6;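 further: 0% = enzyme with DMSO and 100% = wells lacking enzyme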
IDE cell inh – cellular human IDE inhibition; HEK cells, FAbetaB cleavage, fluorescence polarization; AID 434962; 320,000 compounds, 0.41% hits; inhibition, % at 5.59 µM; P14735;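 active means percent inhibition above the average of all tested compounds plus 3 SD, set per screening campaign, cut at about 16% in these data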;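 further: IDE supplied by intact live HEK cells; FP after avidin binding of uncleaved biotin substrate so inhibition keeps polarization high; 0% = DMSO wells and 100% = 60 µM reference IDE inhibitor Ii1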
ARFGAP1 inhibitor – inhibitors of rat ARFGAP1; Q62848; Arfgap1-stimulated ARF1 GTP hydrolysis, GDP FP detection; 360,000 compounds, 0.26% hits; inhibition, % at 16.5 µM;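 active means inhibition above a per-plate limit, mean inhibition of low control wells plus 3 SD, cut at about 25% in these data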;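 further: 0% = DMSO wells with enzyme and 100% = wells lacking Arfgap1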
Target sequence (Q62848 1-136 limits assumed): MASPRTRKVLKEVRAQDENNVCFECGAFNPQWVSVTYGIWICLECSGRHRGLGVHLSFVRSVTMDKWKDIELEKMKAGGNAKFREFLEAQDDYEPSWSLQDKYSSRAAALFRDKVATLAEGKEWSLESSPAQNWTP
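Assay system: Rat Arfgap1 GAP domain (His6, aa 1-136), purified enzyme | Buffer or medium: HEPES 25 mM pH 7.5, NaCl 150 mM, MgCl2, DTT | Schedule: GTP hydrolysis reaction 2 h at 25 °C | Signal: FP of antibody-bound GDP Alexa 633 tracer, ex 620/em 688 nm | Measure: Percent inhibition of Arfgap1-stimulated GTP hydrolysis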
ASAP1 GAP inh – blocks human ASAP1-stimulated Arf1 GTP hydrolysis | GDP FP detection | 360,000 compounds, 0.19% hits | AID 624377 | Q9ULH1 | inhibition, % at 16.5 µM; in the data active means inhibition above about 25%;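 further: 0% = vehicle with enzyme and substrate and 100% = no enzyme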
Target sequence (Q9ULH1 325-724 limits assumed): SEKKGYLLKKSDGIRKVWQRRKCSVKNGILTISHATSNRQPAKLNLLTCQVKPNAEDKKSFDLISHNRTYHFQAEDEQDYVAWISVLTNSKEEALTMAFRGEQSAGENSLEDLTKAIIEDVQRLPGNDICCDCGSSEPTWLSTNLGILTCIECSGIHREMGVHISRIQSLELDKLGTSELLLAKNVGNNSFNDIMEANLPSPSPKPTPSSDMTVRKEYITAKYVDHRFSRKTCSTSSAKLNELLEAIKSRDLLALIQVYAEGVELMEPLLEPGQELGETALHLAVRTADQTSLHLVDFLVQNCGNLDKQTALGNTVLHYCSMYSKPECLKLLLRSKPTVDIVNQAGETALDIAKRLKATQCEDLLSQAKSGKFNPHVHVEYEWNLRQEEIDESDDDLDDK
IDE act – activators of human insulin-degrading enzyme in cells; P14735; HEK cells, FAbeta-B cleavage, fluorescence polarization; 0% vehicle, 100% cell-free pure enzyme wells; activation, % at 5.96 µM; 340,000 compounds, 0.073% hits; AID 493087;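 active means activation above the mean of all tested compounds plus 3 SD, set per screening campaign, cut at about 17% in these data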
PREPL inh cf – confirmation of human PREPL enzyme inhibitors | shares compounds with PREPL inh | recombinant PREPL, fluorescence polarization activity probe | inhibition, % at 5.96 µM | 2,000 compounds, 67% hits;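 further: 0% = protein with DMSO and 100% = wells lacking protein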
The depositor's hits bear a star; . = no result shown. A selection: hits, their analogues and other compounds. The true share with any hit is near 1.2%. Unless noted, no stated cut-off is given here; in the data, active means inhibition above about 43%; inactive means the rest.

SMILES | PREPL inh | IDE cell inh | ARFGAP1 inhibitor | ASAP1 GAP inh | IDE act | PREPL inh cf
O=C(Cn1cc(C(F)(F)F)ccc1=O)N/N=C/c1ccc(Cl)cc1 | -9 | -3 | -3 | 9 | -1 | .
CCOC(=O)c1[nH]c2cc(OC)c(OC)cc2c1NC(=O)CN1CCN(c2ccc(OC)cc2)C(C)C1 (configuration not stated) | 85* | 5 | . | . | . | 78*
CCCCNC(=O)N1CCN(c2ccccc2OCC)CC1 | -6 | 4 | 1 | -2 | 5 | .
C=CCn1c(N2CCN(c3ccc(OC)cc3)CC2)nc2c1c(=O)[nH]c(=O)n2C | 49* | 10 | -7 | -10 | -11 | 38
COc1ccc(C(=O)N=C2SC3CS(=O)(=O)CC3N2c2ccc(N(C)C)cc2)cc1OC (configuration not stated) | 0 | -2 | 9 | -7 | -2 | .
Cc1ccc(S(=O)(=O)NCc2cccnc2)cc1 | -1 | 4 | 7 | 0 | 9 | .
CCCCC1CCC(C(=O)Nc2ccc(N3CCOCC3)cc2N2CCOCC2)CC1 (configuration not stated) | 0 | 0 | -3 | -4 | 9 | .
Cc1ccc2c(c1)CCCN2CC(=O)Nc1cccc(S(=O)(=O)N2CCCC2)c1 | 8 | 0 | -3 | 5 | 2 | .
CCN(CC)S(=O)(=O)c1ccc(=O)[nH]c1 | -1 | 2 | 11 | -5 | 4 | .
COC(=O)C1=C(C)N(CC(C)C)C(=S)NC1c1ccc(-c2ccccc2)cc1 (configuration not stated) | . | . | 8 | 11 | . | .
CN(C)c1ccc(C(CNC(=O)c2ccccc2F)c2c[nH]c3ccccc23)cc1 (configuration not stated) | 47* | 4 | 5 | 6 | 3 | 51*
Clc1ccc(CNc2ccc(N3CCN(Cc4ccccc4)CC3)cc2)cc1 | 48* | -7 | -15 | 1 | 2 | 49*
O=c1cc(-c2ccc(O)cc2)oc2c(-c3c(O)cc(O)c4c(=O)cc(-c5ccc(O)cc5)oc34)c(O)cc(O)c12 | 51* | 9 | 7 | 21 | 3 | 15
CN(c1cccnc1)c1ccc(NC(=O)Cc2cn(Cc3ccccc3)c3ccccc23)cc1Br | . | . | 4 | 3 | . | .
COC(=O)CNC(=O)CNC(=O)c1nn(-c2ccc(OC)c(OC)c2)c(=O)c2ccccc12 | 3 | 1 | 4 | 2 | 2 | .
c1ccc(CN2CCN(c3nc(N4CCOCC4)c4ccccc4n3)CC2)cc1 | 46* | -3 | -5 | -10 | 5 | 39
Cc1c(C(=O)O)cccc1-c1ccc(/C=N/n2cnnc2)o1 | 18 | 2 | -5 | 12 | 6 | .
O=C(C1=C[C@@H](c2ccc(Br)cc2)C[C@@H](OCCCCO)O1)N1CCN(Cc2ccc3c(c2)OCO3)CC1 | 67* | -2 | 8 | 3 | 6 | 59*
Cc1ccc(NC(=S)NCCc2ccccc2)nc1 | 1 | 2 | -4 | -9 | 8 | .
O=C(COC(=O)c1ccc(S(=O)(=O)N2CCCC2)cc1)NCc1cccs1 | 10 | 2 | 8 | 11 | 5 | .
Cc1cccc2cc(-c3ccccc3)c(-c3ccccc3)c[n+]12 | 58* | 1 | 2 | -9 | 1 | 46*
CCN(CC)CCN(C(=O)c1ccc2c(c1)CCCC2)c1nc2cc(OC)c(OC)cc2s1 | 49* | 1 | . | . | 4 | 34
O=C(O)c1cc(N=Nc2c(O)ccc3ccccc23)cc(C(=O)O)c1 | . | . | 3 | 9 | 0 | .
COc1ccc(-c2cc(NC(=O)Cc3c[nH]c4ccccc34)ccc2Nc2cccnc2)c(OC)c1 | . | . | 9 | 5 | . | .
O=C(NCc1cccc(Br)c1)C1CC2Cn3c(nc4ccccc43)C2N1c1ccccc1 (configuration not stated) | 11 | 0 | -13 | 13 | 0 | .
SMILES | PREPL inh | IDE cell inh | ARFGAP1 inhibitor | ASAP1 GAP inh | IDE act | PREPL inh cf
CC(C)(C)[C@@H]1COC(=O)[C@H](Cc2ccc(F)cc2)CC/C=C\C[C@@H](CC(=O)NCCO)C(=O)N1 | 49* | 4 | -6 | 7 | 4 | 35
CCCn1ncc2c(Nc3ccc(C)c(C)c3)ncnc21 | 14 | 5 | 7 | 6 | -11 | .
O=c1c2ccc([N+](=O)[O-])cc2ncn1CCOc1ccccc1 | 44* | -2 | 5 | 3 | 5 | 33
Cc1cccc(C)c1NC(=O)CN(C)C(=O)CC1CC2CCC1C2 (configuration not stated) | 5 | 6 | 1 | -9 | 1 | .
CCC(C)(C)C1CCC(=NNc2nc3ccccc3[nH]2)CC1 (configuration not stated) | 29 | 3 | 8 | 2 | 0 | .
Cc1cc(N2CCN(C)CC2)nc2ccc(NC(=O)CCC(=O)N3CCN(c4ccc([N+](=O)[O-])cc4)CC3)cc12 | 66* | 4 | 17 | 12 | 0 | 60*
COc1ccc2sc(C)[n+](C)c2c1 | -9 | 7 | 4 | -1 | -3 | .
O=C(C[C@H]1C/C=C\CC[C@H](Cc2ccc(F)cc2)C(=O)OC[C@H]2CCCN2C1=O)N[C@@H](CO)Cc1ccccc1 | 61* | 1 | 4 | 2 | 3 | 53*
O=C(c1cccc([N+](=O)[O-])c1)N1CCN(c2ccc(Cl)cc2)CC1 | 51* | 4 | 3 | -19 | -4 | 39
COc1cc2c(C#N)c(N3CCc4ccccc4C3)nc(N)c2c(N)n1 | 49* | -2 | 19 | 8 | 2 | 54*
N#Cc1nc(/C=C/c2ccccc2)oc1NCCCN1CCOCC1 | 47* | -2 | 9 | -11 | 6 | 39
CC(C)(C)NC(=S)Nc1ccc(Nc2ccccc2)cc1 | 59* | -15 | -2 | 8 | -2 | 10
COc1ccc(NS(=O)(=O)c2cc(NC(=O)c3cc(F)c(F)c(F)c3F)ccc2N2CCCC2)cc1 | 46* | 0 | 6 | -2 | 3 | 39
CNC(=O)c1ccccc1Nc1ccc(SC(F)F)cc1 | 2 | -1 | -6 | 0 | 2 | .
CNc1ncnc2c1ncn2[C@H]1CN(Cc2ccccc2)C[C@@H](CO)O1 | . | . | 5 | -13 | . | .
CCN(CC)C(=O)Cn1cc(C(=O)C(=O)N2CCN(C)CC2)c2ccccc21 | 1 | 2 | -8 | -5 | 6 | .
CCc1nc2ccccc2c(C(=O)Nc2cccc(C)c2)c1C | 11 | -1 | 11 | 5 | 2 | .
CCOC(=O)C1=C(CS(=O)(=O)c2ccc(C)cc2)NC(=O)NC1c1cc(OC)c(OC)c(OC)c1 (configuration not stated) | 45* | 5 | 8 | -11 | 2 | 40

Screens deposited in PubChem by The Scripps Research Institute Molecular Screening Center.
